Calls of active or inactive are those of the source. Unless noted, the rule behind the calls is not given here.

Data set [1] deals with Leishmania donovani. The experiment in a line: Cytotoxicity against SSG-resistant Leishmania donovani Ld39 by MTS assay. Type of data set: organism-based. The essentials:
(§1)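 Promastigotes in Schneider's Drosophila medium (pH 6.9) with 10% heat-inactivated FCS, 4 mM glutamine and gentamicin at 27°C. Seeded at 10^5 cells/well, exposed to a range of modulator concentrations (up to 200 μM) for 72 h at 27°C. MTS/PMS added, 4 h colour development, OD 490 nm. Survival expressed relative to untreated wells; ≥2 independent experiments in triplicate.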
(In general: Tetrazolium assays rely on reduction of a dye to a coloured formazan, in cell work by metabolically active cells.)

The test system of data set [2] is Leishmania donovani. The experiment in a line: Cytotoxicity against wild-type Leishmania donovani LdAG83 by MTS assay. Type of data set: organism-based. The settings on record: AG83. In outline: as §1
For data set [3], the system named is Leishmania enriettii. The data set can be described thus: Cytotoxicity against pentamidine-resistant Leishmania enriettii LePentR50 by MTS assay. Type of data set: organism-based. In outline:
as §1

Data set [4] in a line: Resistance reversal as >50% reduction in pentamidine IC50 in wild-type Leishmania enriettii by MTS assay. Type of data set: functional. In outline: (§2)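 L. enriettii promastigotes are wild type, LeMDR1−/− (no drug in culture) or LeV160 (maintained in 160 μg/ml vinblastine). Seeded at 10^5 cells/well with graded pentamidine plus 6 μM modulator for 72 h at 27°C. MTS read-out at 490 nm gives the pentamidine IC50. Three independent experiments in triplicate.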

Data set [5] is described as follows: Effect on modulating SSG-resistance of Leishmania donovani Ld39 promastigotes assessed as reversal of resistance at 6 uM after 72 hrs by MTS. Type of data set: functional. In outline:
(§3)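 Ld39 or LdAG83 promastigotes seeded at 10^5 cells/well with serial SSG dilutions plus modulator (0, 1, 2, 4, 6 μM) for 72 h at 27°C. SSG concentrations differ between the two strains. Percentage survivors by MTS. Triplicate points, three separate experiments.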

A short description of data set [6]: Resistance reversal as >50% reduction in SSG IC50 in drug-resistant Leishmania donovani Ld2001 by MTS assay. Type of data set: functional. The essentials: (§4)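 Promastigotes seeded at 10^5 cells/well and incubated 72 h at 27°C with serial concentrations of SSG (L. donovani) or pentamidine (L. enriettii LePentR50), each with 6 μM modulator or DMSO solvent control. Survival read by MTS/PMS at 490 nm after 4 h. […] Triplicates per concentration.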

The subject of data set [7] is Leishmania enriettii. The experiment in a line: Cytotoxicity against drug-resistant Leishmania enriettii LePentR50 at 60 uM after 3 hrs. Type of data set: organism-based. As to conditions: in vitro.
The test system of data set [8] is Leishmania donovani. The data set can be described thus: Cytotoxicity against wild-type Leishmania donovani at 60 uM after 3 hrs. Type of data set: organism-based. The settings on record: in vitro.
Data set [9] relates to Leishmania enriettii. The experiment in a line: Increase of pentamidine accumulation in drug-resistant Leishmania enriettii LePentR50 promastigotes at 60 uM after 3 hrs. Type of data set: functional, organism-based. In outline: (§5)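 4-day-old LePentR50 promastigotes (2 × 10^8 cells/ml, 1 ml) incubated with 0.84 mM pentamidine plus modulator (0, 15, 30, 60 μM) for 3 h at 27°C in the dark. Cells washed with cold PBS and lysed in 75% acetonitrile by freeze-thaw. Pentamidine quantified by ion-pair C18 HPLC at 265 nm against a standard curve and expressed per mg protein. Triplicates, repeated twice.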

The nature of data set [10]: Resistance reversal as >50% reduction in SSG IC50 in wild-type Leishmania donovani LdAG83 by MTS assay. Type of data set: functional. The essentials: as §4
The nature of data set [11]: Resistance reversal as >50% reduction in pentamidine IC50 in Leishmania enriettii LeMDR1-/- by MTS assay. Type of data set: functional. In outline: as §2
Data set [12] can be described thus: Effect on modulating drug-resistance of wild type SSG-sensitive Leishmania donovani LdAG83 promastigotes assessed as reversal of resistance at 6 uM after 72 hrs by MTS. Type of data set: functional. The essentials:
as §3

The test system of data set [13] is Leishmania enriettii. The data set can be described thus: Increase of pentamidine accumulation in drug-resistant Leishmania enriettii LePentR50 promastigotes at 30 uM after 3 hrs. Type of data set: functional, organism-based. In outline:
as §5

The nature of data set [14]: Resistance reversal as >50% reduction in SSG IC50 in drug-resistant Leishmania donovani Ld39 by MTS assay. Type of data set: functional. The essentials:
as §4

Data set [15] deals with Leishmania enriettii. The experiment in a line: Increase of pentamidine accumulation in drug-resistant Leishmania enriettii LePentR50 promastigotes at 15 uM after 3 hrs. Type of data set: functional, organism-based. In outline: as §5
Data set [16] in a line: Resistance reversal as >50% reduction in pentamidine IC50 in drug-resistant Leishmania enriettii LePentR50 by MTS assay. Type of data set: functional. The essentials: as §4
Data set [17] in a line: Resistance reversal as >50% reduction in pentamidine IC50 in Leishmania enriettii LeV160 overexpressing LeMDR1 by MTS assay. Type of data set: functional. In outline:
as §2

For data set [18], the system named is Leishmania donovani. The experiment in a line: Increase of SSG accumulation in drug-resistant Leishmania donovani Ld2001 at 60 uM relative to LdAG83 cells. Type of data set: functional, organism-based. In outline:
(§6)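 Axenic amastigotes made by shifting 4-day promastigotes into supplemented M199 at 37°C for 24 h. 1 ml (2 × 10^8 cells/ml) incubated with 0.05 mM SSG plus modulator (0, 30, 60 μM) for 3 h at 37°C. After PBS washes, cells digested in nitric acid. Total Sb measured by ICP-MS (m/z 121/123, In internal standard), in nmol/mg protein. Expressed as % of LdAG83; triplicates, two experiments.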

The nature of data set [19]: Effect on modulating pentamidine-resistance of Leishmania enriettii LePentR50 assessed as decrease in survival after 72 hrs by MTS. Type of data set: functional. In outline:
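LePentR50 promastigotes seeded at 10^5 cells/well, exposed 72 h at 27°C to graded modulator alone or with 60 μg/ml pentamidine. MTS survival as percentage of untreated. […] Triplicates, three repeats.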

Data set [20] in a line: Toxicity against pentamidine-resistance Leishmania enriettii LePentR50 upto 6 uM.
In data set [21] the test system is Leishmania donovani. The experiment in a line: Increase of SSG accumulation in drug-resistant Leishmania donovani Ld2001 at 30 uM relative to LdAG83 cells. Type of data set: functional, organism-based. The essentials: as §6
The test system of data set [22] is Leishmania donovani. The experiment in a line: Increase of SSG accumulation in drug-resistant Leishmania donovani Ld39 at 60 uM relative to LdAG83 cells. Type of data set: functional, organism-based. In outline: as §6
The test system of data set [23] is Leishmania donovani. The data set can be described thus: Increase of SSG accumulation in drug-resistant Leishmania donovani Ld39 at 30 uM relative to LdAG83 cells. Type of data set: functional, organism-based. The essentials: as §6

Take `O=c1cc(-c2ccc(OCCOCCOCCOCCOCCOCCOCCOCCOCCOc3ccc(-c4cc(=O)c5c(O)cc(O)cc5o4)cc3)cc2)oc2cc(O)cc(O)c12`: the values for the IC50 with Leishmania donovani [1] and with Leishmania donovani [2] were 14 µM and 10 µM, respectively.

`O=c1cc(-c2ccc(OCCOCCOCCOCCOCCOCCOCCOCCOCCOCCOc3ccc(-c4cc(=O)c5c(O)cc(O)cc5o4)cc3)cc2)oc2cc(O)cc(O)c12`: the half-maximal inhibitory concentration (IC50) with Leishmania donovani [1] and in the data set with Leishmania donovani [2] was over 200 µM in each case.

With `O=c1cc(-c2ccc(OCCOCCOCCOCCOCCOCCOc3ccc(-c4cc(=O)c5c(O)cc(O)cc5o4)cc3)cc2)oc2cc(O)cc(O)c12`, the IC50 – broadly, the concentration that gives 50% inhibition – in the data set with Leishmania donovani [1] was 13 µM; with Leishmania enriettii [3], 40 µM; in the data set with Leishmania donovani [2] it was 11 µM.

On to `O=c1cc(-c2ccc(OCCOCCOCCOCCOCCOCCOCCOCCOc3ccc(-c4cc(=O)c5c(O)cc(O)cc5o4)cc3)cc2)oc2cc(O)cc(O)c12`, for which the results for the IC50 in the data set on Leishmania donovani [1] and in the data set on Leishmania donovani [2] were 14 µM and 12 µM, respectively.

For the compound `O=c1cc(-c2ccc(OCCOCCOCCOCCOc3ccc(-c4cc(=O)c5c(O)cc(O)cc5o4)cc3)cc2)oc2cc(O)cc(O)c12`, the IC50 in the data set with Leishmania donovani [1] was 10 µM; in the data set with Leishmania enriettii [3] it was over 200 µM; with Leishmania donovani [2], 7 µM. For the same compound, the Resistance reversal entry in data set [4], in data set [6], in [11], in data set [14], in data set [16] and in data set [17] was “Active” throughout. Further, in data set [5], the Resistance reversal result is “Dose-dependent effect”. Further, the Activity entry with Leishmania enriettii [7] and in the data set on Leishmania donovani [8] was “Not Active” throughout. Moreover, the Drug uptake with Leishmania enriettii [9] turned out to be 26.6 µM; with Leishmania enriettii [13], 4.69 µM; with Leishmania enriettii [15], 2.95 µM; in the data set on Leishmania donovani [18], 69%; with Leishmania donovani [21], 83%; with Leishmania donovani [22], 90%. The Drug uptake in the data set with Leishmania donovani [23] was found to be 74%. Besides, the Resistance reversal entry in [10] and in data set [12] was “inactive” throughout. The EC50 – broadly, the concentration giving half of the maximal effect – in data set [19] was 0.94 µM. The Toxicity entry in data set [20] is “Not Toxic”.

On to `O=c1cc(-c2ccc(OCCOCCOCCOCCOCCOCCOCCOCCOCCOCCOCCOCCOCCOc3ccc(-c4cc(=O)c5c(O)cc(O)cc5o4)cc3)cc2)oc2cc(O)cc(O)c12`, for which the IC50 was found to be 60 µM with Leishmania donovani [1] and 50 µM with Leishmania donovani [2].

For `O=c1cc(-c2ccc(OCCOCCOCCO)cc2)oc2cc(O)cc(O)c12`, the IC50 with Leishmania donovani [1], in the data set on Leishmania enriettii [3] and with Leishmania donovani [2] was over 200 µM throughout.

As for `O=c1cc(-c2ccc(OCCOCCOCCOCCOCCOc3ccc(-c4cc(=O)c5c(O)cc(O)cc5o4)cc3)cc2)oc2cc(O)cc(O)c12`, the values for the IC50 with Leishmania donovani [1], with Leishmania enriettii [3] and in the data set on Leishmania donovani [2] were 42 µM, 70 µM and 30 µM, respectively.

`O=c1cc(-c2ccc(OCCOCCOCCOc3ccc(-c4cc(=O)c5c(O)cc(O)cc5o4)cc3)cc2)oc2cc(O)cc(O)c12`: the IC50 worked out at 11 µM with Leishmania donovani [1] and 8 µM with Leishmania donovani [2]. For the same compound, in data set [5], the Resistance reversal result was “Dose-dependent effect”. The Resistance reversal entry in data set [6], in data set [11], in data set [14], in [16] and in data set [17] was “Active” in each case. In addition, the Resistance reversal entry in data set [10] was “inactive”. Moreover, in data set [19], the EC50 amounted to 1.85 µM.

As for `O=c1cc(-c2ccc(O)cc2)oc2cc(O)cc(O)c12` [APIGENIN], the IC50 in the data set on Leishmania donovani [1] worked out at 43 µM; in the data set with Leishmania enriettii [3] it was 55 µM; in the data set with Leishmania donovani [2], 32 µM.

`O=c1cc(-c2ccc(OCCOc3ccc(-c4cc(=O)c5c(O)cc(O)cc5o4)cc3)cc2)oc2cc(O)cc(O)c12` gave an IC50 with Leishmania donovani [2] of 95 µM.

Values taken from ChEMBL document CHEMBL1142086, “Flavonoid dimers as bivalent modulators for pentamidine and sodium stiboglucanate resistance in leishmania” (Antimicrob Agents Chemother, 2007).
